Experimental data pooled from the literature.
Lines come from different studies, so protocols differ.

O=C(Nc1ccc(OC(F)(F)F)cc1)N[C@H]1CC[C@H](Oc2ccc(C(=O)O)cc2)CC1 — solubility (simulated gastric fluid; 10 min, pH 1, 37 °C, acidic): 0.0002 µg/mL
c1cc(-c2ccc3ncnc(Nc4ncco4)c3c2)nc(N2C[C@H]3C[C@@H]2CO3)n1 — solubility (aqueous buffer; pH 7.4, 25 °C): 48 µM
CNS(=O)(=O)c1ccc(Nc2ncc(C(F)(F)F)c(N3CCC[C@](C)(O)C3)n2)c(C)c1 — solubility (FaSSIF; 2 h): 194 µM
Cc1ccc(Oc2ccc(NC(=O)CNc3ccccc3-n3cncn3)cc2)cc1 — solubility (PBS; pH 7.4): 15 µM
CO[C@H]1C[C@@H]2CC[C@@H](C)[C@@](O)(O2)C(=O)C(=O)N2CCCC[C@H]2C(=O)O[C@H]([C@H](C)C[C@@H]2CC[C@@H](O)[C@H](OC)C2)CC(=O)[C@H](C)/C=C(\C)[C@@H](O)[C@@H](OC)C(=O)[C@H](C)C[C@H](C)/C=C/C=C/C=C/1C — solubility (aqueous buffer; 18 h, pH 7.4): 6.03 µM
CC(C)N(c1ccc(Cl)c(F)c1)c1ccc(NC(=O)CN(C)c2ccccc2N2CCCC2=O)cn1 — solubility (PBS; pH 7.4): 9.6 µM
NCc1ccc(-c2nn(Cc3ccccn3)c3cccnc23)o1 — solubility (aqueous buffer; 6 h, pH 7.4): > 30 µg/mL
CC(C)(C)OC(=O)N1CCC(Oc2ccc3c(=O)c4c(Cl)cc(F)cc4[nH]c3c2)CC1 — solubility (absorbance; aqueous buffer; 90 min, pH 7.4): < 3.12 µM
CCOC(=O)C1=C(CN2CCC[C@@H]2C(=O)Nc2ccc(B(O)O)cc2)NC(c2nccs2)=N[C@H]1c1ccc(F)cc1Br — solubility (HPLC; aqueous buffer; pH 7.4): 4.14 µg/mL
NCc1ccc(-c2nn(Cc3ccccc3)c3ccccc23)o1 — solubility (aqueous buffer; 6 h, pH 7.4): > 45 µg/mL
CNS(=O)(=O)c1ccc(Nc2ncc3cc(Cl)c(=O)n(C4CCCC4)c3n2)c(C)c1 — solubility (PBS; 2 h, pH 7.4): 0.3 µM
FC(F)(F)c1cc(Nc2ncnc3ccc(-c4cccc(N5CCOCC5)c4)cc23)ccc1Cl — solubility (aqueous buffer; pH 7.4, 25 °C): < 0.7 µM
Cc1ccc(C(C)(C)c2ccc(NC(=O)CN(C)c3ccccc3N3CCCC3=O)cc2)cc1 — solubility (PBS; pH 7.4): 2.5 µM
CNS(=O)(=O)c1ccc(Nc2ncc(C(F)(F)F)c(N3CCC(C)(O)CC3)n2)c(C)c1 — solubility (PBS; 2 h, pH 7.4): 2.7 µM
Nc1nc2c(ncn2COCCO)c(=O)[nH]1 — solubility (shake flask; water; 24 h): 1770 µg/mL
CCCN(CCC)CCNc1ccc2c(=O)c3c([nH]c2c1)CCCC3 — solubility (absorbance; aqueous buffer; 90 min, pH 7.4): > 500 µM
C[C@@H]1CN(c2cccc(-c3ccc4ncnc(Nc5ncco5)c4c3)c2)C[C@H](C)O1 — solubility (aqueous buffer; pH 7.4, 25 °C): 11 µM
Cc1ccccc1CN1C(=O)C2=C(CCN(Cc3ccccc3)C2)N2CCN=C12 — solubility (shake flask; aqueous buffer; pH 4): 92100 µg/mL
COc1cc(NC(=O)Cn2ccc3cc(F)c(-c4cnn(C)c4)cc32)cc(OC)c1OC — solubility (PBS; pH 7.4): < 2.7 µM
O=C(O)Cc1ccccc1Nc1c(Cl)cccc1Cl — solubility (FeSSIF): 303 µM
CN1CCN(c2ccc(-c3ccc4nncc(Nc5ccc(OC(F)(F)F)cc5)c4c3)cc2)CC1 — solubility (aqueous buffer; pH 7.4, 25 °C): 2.5 µM
COc1ccc(Cn2cc(CO[C@@H]3O[C@H]4[C@H](OC[C@H]4O)[C@H]3O)nn2)cc1 — solubility (PBS; pH 7.4): 198 µM
CN1CCN(c2cccc(-c3ccc4ncnc(Nc5ccc([N+](=O)[O-])c(C(F)(F)F)c5)c4c3)c2)CC1 — solubility (aqueous buffer; pH 7.4, 25 °C): 2 µM
CCOc1ccc(Nc2c3c(nc4ccccc24)CCC3)cc1 — solubility (simulated gastric fluid; 30 min, pH 2, acidic): > 100 µg/mL
O=c1c2ccc(Oc3ccc(OC(F)(F)F)cc3)cc2[nH]c2cc(F)c(Cl)cc12 — solubility (absorbance; aqueous buffer; 90 min, pH 7.4): < 3.12 µM
OCc1ccc(-c2nn(Cc3ccccc3)c3ccccc23)o1 — solubility (aqueous buffer; 6 h, pH 7.4): 3 µg/mL
Cc1nc(Nc2ncnc3ccc(-c4cccc(N5CCOCC5)c4)cc23)oc1C — solubility (aqueous buffer; pH 7.4, 25 °C): 0.2 µM
COc1cc(Cn2nc(-c3ccc(CO)o3)c3ccccc32)ccn1 — solubility (aqueous buffer; 6 h, pH 7.4): > 33 µg/mL
CCCCN(CCCC)CCCOc1ccc2c(=O)c3c([nH]c2c1)CCCC3 — solubility (absorbance; aqueous buffer; 90 min, pH 7.4): > 500 µM
Cn1cc(-c2ccc3ccn(CC(=O)Nc4ccccc4Cl)c3c2)c(C(F)(F)F)n1 — solubility (PBS; pH 7.4): < 2.7 µM
CN1CCN(c2cccc(-c3ccc4ncnc(Nc5ncco5)c4c3)c2)CC1 — solubility (aqueous buffer; pH 7.4, 25 °C): 520 µM
CCOC(=O)C1=C(CN2CCOCC2)NC(c2nccs2)=NC1c1ccc(F)cc1Br (stereo not drawn) — solubility (HPLC; aqueous buffer; pH 2): 183 µg/mL
Clc1ccc(Nc2ncnc3ccc(-c4cccc(N5CCOCC5)c4)cc23)cc1Cl — solubility (aqueous buffer; pH 7.4, 25 °C): 4 µM
CNS(=O)(=O)c1ccc(Nc2ncc(C(F)(F)F)c([C@H]3CC[C@](C)(O)CC3)n2)c(C)c1 — solubility (FaSSIF; 2 h): 14 µM
OCc1ccc(-c2nn(Cc3ccncc3)c3ccccc23)o1 — solubility (aqueous buffer; 6 h, pH 7.4): > 45 µg/mL
O=C(O)c1cc(-c2ccc(-n3ccnn3)cc2)cc(-n2cc(-c3ccc(C(F)(F)F)cc3)nn2)c1 — solubility (aqueous buffer; pH 4): 0.74 µg/mL
Cc1cc(-c2ccnc3[nH]cc(F)c23)cc(F)c1[C@@]1(O)[C@H](C)CN(C2CCS(=O)(=O)CC2)C[C@@H]1C — solubility (aqueous buffer): > 50 µg/mL
Cc1ccc(N(c2ccc(NC(=O)CN(C)c3ccccc3N3CCCC3=O)cn2)C(C)C)cc1 — solubility (PBS; pH 7.4): 24 µM
CCN(CC)CCOc1ccc2c(=O)c3c([nH]c2c1)CCCC3 — solubility (absorbance; aqueous buffer; 90 min, pH 7.4): > 500 µM
CN1CCN(c2cccc(-c3ccc4ncnc(Nc5ccc(Cl)c(Cl)c5)c4c3)c2)CC1 — solubility (aqueous buffer; pH 7.4, 25 °C): < 1.7 µM
CC(C)(C(=O)O)[C@@H](NC(=O)Cc1cccc(I)c1)c1ccc2oc(=O)[nH]c2c1 — solubility (aqueous buffer; pH 6.8): > 700 µM
Cc1c(Cl)cccc1-c1ccc2c(c1)N(Cc1noc(C3CCC3)n1)C(=O)CO2 — solubility (PBS; 8 h, pH 7.4): 100 µM
Cc1ccc(N(C)c2ccc(NC(=O)CN(C)c3cccnc3N3CCCC3=O)cc2)cc1 — solubility (PBS; pH 7.4): 16 µM
OCc1ccc(-c2nn(Cc3ccccn3)c3cccnc23)o1 — solubility (aqueous buffer; 6 h, pH 7.4): > 30 µg/mL
COc1ccc(Nc2cnnc3cc(-c4cnc(N5CCCN(C)CC5)nc4)ccc23)cc1Cl — solubility (aqueous buffer; pH 7.4, 25 °C): 1000 µM
